Molecules are shown by their SMILES.

In general, Ki refers to the dissociation constant of the complex between target and ligand, obtained from inhibition or displacement. Read a high Ki as lower affinity. Usually ED50 stands for the midpoint of the dose-response relation. Low values mean an effect at a small dose, high ones a need for a large dose.

The target of one experiment is T1, Adenosine receptor A1 (Rattus norvegicus, UniProt P25099).
T1 sequence (P25099 whole entry): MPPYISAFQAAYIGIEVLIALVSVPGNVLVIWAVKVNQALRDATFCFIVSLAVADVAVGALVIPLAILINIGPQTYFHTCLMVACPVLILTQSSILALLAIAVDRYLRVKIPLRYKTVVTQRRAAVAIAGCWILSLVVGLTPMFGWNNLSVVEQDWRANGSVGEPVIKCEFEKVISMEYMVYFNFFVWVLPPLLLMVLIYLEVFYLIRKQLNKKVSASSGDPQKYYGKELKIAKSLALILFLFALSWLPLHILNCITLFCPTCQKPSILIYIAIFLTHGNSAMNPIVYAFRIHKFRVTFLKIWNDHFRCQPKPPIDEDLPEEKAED
As to the kind of experiment: Binding affinity for adenosine A1 receptor in vitro using rat brain membranes. The experiment is classed as cell membranes.
Details: not given
In a few lines:
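Whole rat brain membranes, homogenized in 50 mM Tris-HCl pH 7.4 and spun at 1090g then 48000g, pretreated with adenosine deaminase 1 U/mL for 30 min. Nonspecific binding defined with 10 μM PIA. Separated by GF/B filtration and scintillation counted, in triplicate. IC50 from log-logit regression, Ki via Cheng-Prusoff, one experiment.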
As for `OC[C@H]1O[C@@H](n2cnc3c(NCCc4cn(Cc5ccc(Cl)cc5)c5ccccc45)ncnc32)[C@H](O)[C@@H]1O`, the affinity, expressed as Ki, was 0.011 µM.

Compound `Cc1ccc(C)c(Cn2cc(CC(C)Nc3ncnc4c3ncn4C3O[C@H](C(=O)NC4CC4)[C@@H](O)[C@H]3O)c3ccccc32)c1` (stereo not given in full) returned a Ki of 0.18 µM.

Compound `Cc1ccc(C)c(Cn2cc(C(C)CNc3ncnc4c3ncn4[C@@H]3O[C@H](C(=O)NC4CC4)[C@@H](O)[C@H]3O)c3ccccc32)c1` (stereo not given in full) displayed a Ki of 0.2 µM.

`Cc1ccc(C)c(Cn2cc(CCNc3ncnc4c3ncn4[C@@H]3O[C@H](C(N)=O)[C@@H](O)[C@H]3O)c3ccccc32)c1` yielded a Ki of 0.51 µM.

As for `O=C(NC1CC1)[C@H]1OC(n2cnc3c(NCCc4cn(CCN5CCCCC5)c5ccccc45)ncnc32)[C@H](O)[C@@H]1O` (stereo not given in full), the Ki came to 0.0083 µM.

In another experiment the target is T2, Adenosine receptor A1 (Rattus norvegicus) (UniProt P25099).
T2 sequence (whole entry): T1 sequence (P25099 whole entry)
As to the kind of experiment: Percent displacement from adenosine A1 receptor at 10e-5 M in rat brain membrane in vitro.
Details: not given
The experiment is classed as cell membranes.
In turn, `OC[C@H]1O[C@@H](n2cnc3c(NCCc4cn(Cc5ccc(Cl)cc5)c5ccccc45)ncnc32)[C@H](O)[C@@H]1O` showed a Displacement of 100%.

In turn, `Cc1ccc(C)c(Cn2cc(CC(C)Nc3ncnc4c3ncn4C3O[C@H](C(=O)NC4CC4)[C@@H](O)[C@H]3O)c3ccccc32)c1` (stereo not given in full) displayed a Displacement of 96%.

Regarding `Cc1ccc(C)c(Cn2cc(C(C)CNc3ncnc4c3ncn4[C@@H]3O[C@H](C(=O)NC4CC4)[C@@H](O)[C@H]3O)c3ccccc32)c1` (stereo not given in full), the Displacement was determined as 97%.

On to `Cc1ccc(C)c(Cn2cc(CCNc3ncnc4c3ncn4[C@@H]3O[C@H](C(N)=O)[C@@H](O)[C@H]3O)c3ccccc32)c1`, for which the Displacement came to 87%.

Consider `O=C(NC1CC1)[C@H]1OC(n2cnc3c(NCCc4cn(CCN5CCCCC5)c5ccccc45)ncnc32)[C@H](O)[C@@H]1O` (stereo not given in full), for which the Displacement came to 99%.

In a further experiment the target is T2, Adenosine receptor A1 (Rattus norvegicus). The experiment is described as follows: Percent displacement from adenosine A1 receptor at 10e-7 M in rat brain membrane in vitro. The experiment is classed as cell membranes.
Details: not given
Compound `OC[C@H]1O[C@@H](n2cnc3c(NCCc4cn(Cc5ccc(Cl)cc5)c5ccccc45)ncnc32)[C@H](O)[C@@H]1O` yielded a Displacement of 71%.

Turning to `Cc1ccc(C)c(Cn2cc(CC(C)Nc3ncnc4c3ncn4C3O[C@H](C(=O)NC4CC4)[C@@H](O)[C@H]3O)c3ccccc32)c1` (stereo not given in full), the Displacement amounted to 21%.

In turn, `Cc1ccc(C)c(Cn2cc(C(C)CNc3ncnc4c3ncn4[C@@H]3O[C@H](C(=O)NC4CC4)[C@@H](O)[C@H]3O)c3ccccc32)c1` (stereo not given in full) returned a Displacement of 28%.

For `Cc1ccc(C)c(Cn2cc(CCNc3ncnc4c3ncn4[C@@H]3O[C@H](C(N)=O)[C@@H](O)[C@H]3O)c3ccccc32)c1`, the Displacement was found to be 17%.

For `O=C(NC1CC1)[C@H]1OC(n2cnc3c(NCCc4cn(CCN5CCCCC5)c5ccccc45)ncnc32)[C@H](O)[C@@H]1O` (stereo not given in full), the Displacement was found to be 90%.

The target of the next experiment is Adenosine A2 receptor (Rattus norvegicus, UniProt P29276+P30543). As to the kind of experiment: Binding affinity for adenosine A2 receptor in vitro using rat striatal membrane.
Details: not given
The experiment is classed as cell membranes. In a few lines: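 Rat striatal membranes in 50 mM Tris-HCl, 10 mM MgCl2, pH 7.7, adenosine deaminase treated (1 U/mL, 30 min). Incubated with [3H]NECA (4 nM, 50 μL) plus 0.11 μM cyclopentyladenosine and competitor for 60 min at 25 °C. Nonspecific binding defined with 5 μM NECA. GF/B filtration, scintillation counting, triplicate. IC50 from log-logit regression, Ki via Cheng-Prusoff, one experiment.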
Compound `OC[C@H]1O[C@@H](n2cnc3c(NCCc4cn(Cc5ccc(Cl)cc5)c5ccccc45)ncnc32)[C@H](O)[C@@H]1O` returned an inhibitory constant (Ki) of 0.14 µM.

`Cc1ccc(C)c(Cn2cc(CC(C)Nc3ncnc4c3ncn4C3O[C@H](C(=O)NC4CC4)[C@@H](O)[C@H]3O)c3ccccc32)c1` (stereo not given in full) yielded a Ki of 2.2 µM.

The compound `Cc1ccc(C)c(Cn2cc(C(C)CNc3ncnc4c3ncn4[C@@H]3O[C@H](C(=O)NC4CC4)[C@@H](O)[C@H]3O)c3ccccc32)c1` (stereo not given in full) had a Ki of 2.5 µM.

In turn, `Cc1ccc(C)c(Cn2cc(CCNc3ncnc4c3ncn4[C@@H]3O[C@H](C(N)=O)[C@@H](O)[C@H]3O)c3ccccc32)c1` showed a Ki of 2.6 µM.

Turning to `O=C(NC1CC1)[C@H]1OC(n2cnc3c(NCCc4cn(CCN5CCCCC5)c5ccccc45)ncnc32)[C@H](O)[C@@H]1O` (stereo not given in full), the Ki worked out at 0.12 µM.

Another experiment addresses T3, Adenosine A2 receptor (Rattus norvegicus) (UniProt P29276+P30543). As to the kind of experiment: Percent displacement from adenosine A2 receptor at 10e-5 M in rat striatal membrane in vitro. The experiment is classed as cell membranes.
Details: not given
In the case of `OC[C@H]1O[C@@H](n2cnc3c(NCCc4cn(Cc5ccc(Cl)cc5)c5ccccc45)ncnc32)[C@H](O)[C@@H]1O`, the Displacement turned out to be 97%.

The compound `Cc1ccc(C)c(Cn2cc(CC(C)Nc3ncnc4c3ncn4C3O[C@H](C(=O)NC4CC4)[C@@H](O)[C@H]3O)c3ccccc32)c1` (stereo not given in full) gave a Displacement of 84%.

`Cc1ccc(C)c(Cn2cc(C(C)CNc3ncnc4c3ncn4[C@@H]3O[C@H](C(=O)NC4CC4)[C@@H](O)[C@H]3O)c3ccccc32)c1` (stereo not given in full) gave a Displacement of 61%.

`Cc1ccc(C)c(Cn2cc(CCNc3ncnc4c3ncn4[C@@H]3O[C@H](C(N)=O)[C@@H](O)[C@H]3O)c3ccccc32)c1`: the Displacement came out at 61%.

`O=C(NC1CC1)[C@H]1OC(n2cnc3c(NCCc4cn(CCN5CCCCC5)c5ccccc45)ncnc32)[C@H](O)[C@@H]1O` (stereo not given in full) came in with a Displacement of 96%.

The target of a further experiment is T3, Adenosine A2 receptor (Rattus norvegicus). As to the kind of experiment: Percent displacement from adenosine A2 receptor at 10e-7 M in rat striatal membrane in vitro. To be noted: Striatum. The experiment is classed as cell membranes.
As for `OC[C@H]1O[C@@H](n2cnc3c(NCCc4cn(Cc5ccc(Cl)cc5)c5ccccc45)ncnc32)[C@H](O)[C@@H]1O`, the Displacement worked out at 59%.

`Cc1ccc(C)c(Cn2cc(CC(C)Nc3ncnc4c3ncn4C3O[C@H](C(=O)NC4CC4)[C@@H](O)[C@H]3O)c3ccccc32)c1` (stereo not given in full) displayed a Displacement of 9%.

Consider `Cc1ccc(C)c(Cn2cc(C(C)CNc3ncnc4c3ncn4[C@@H]3O[C@H](C(=O)NC4CC4)[C@@H](O)[C@H]3O)c3ccccc32)c1` (stereo not given in full), for which the Displacement came to 0%.

`Cc1ccc(C)c(Cn2cc(CCNc3ncnc4c3ncn4[C@@H]3O[C@H](C(N)=O)[C@@H](O)[C@H]3O)c3ccccc32)c1` had a Displacement of 0%.

Turning to `O=C(NC1CC1)[C@H]1OC(n2cnc3c(NCCc4cn(CCN5CCCCC5)c5ccccc45)ncnc32)[C@H](O)[C@@H]1O` (stereo not given in full), the Displacement is 44%.

In a further experiment the test system is Mus musculus. As to the kind of experiment: Effective dose for phenylbenzoquinone-induced writhing in mice after peroral administration expressed as analgesic activity. To be noted: po. The experiment is classed as functional. In a few lines:
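Mice dosed orally (0.5 mL/20 g); 1 h later given 0.02% phenylbenzoquinone in hydroalcoholic solution ip (0.20-0.24 mL). Writhings and stretches counted from minute 5 to minute 10. Six animals per group. Inhibition taken against the control mean; ED50 (50% decrease) by linear regression.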
(In writhing tests, fewer writhes than in controls are read as antinociception.)
Compound `OC[C@H]1O[C@@H](n2cnc3c(NCCc4cn(Cc5ccc(Cl)cc5)c5ccccc45)ncnc32)[C@H](O)[C@@H]1O` yielded an ED50 of 40.8 mg/kg.

Turning to `Cc1ccc(C)c(Cn2cc(CC(C)Nc3ncnc4c3ncn4C3O[C@H](C(=O)NC4CC4)[C@@H](O)[C@H]3O)c3ccccc32)c1` (stereo not given in full), the 50% effect level (ED50) was put at a dose of 3.6 mg/kg.

`Cc1ccc(C)c(Cn2cc(C(C)CNc3ncnc4c3ncn4[C@@H]3O[C@H](C(=O)NC4CC4)[C@@H](O)[C@H]3O)c3ccccc32)c1` (stereo not given in full) gave an ED50 of 0.9 mg/kg.

Turning to `Cc1ccc(C)c(Cn2cc(CCNc3ncnc4c3ncn4[C@@H]3O[C@H](C(N)=O)[C@@H](O)[C@H]3O)c3ccccc32)c1`, the ED50 was greater than 30 mg/kg.

Compound `O=C(NC1CC1)[C@H]1OC(n2cnc3c(NCCc4cn(CCN5CCCCC5)c5ccccc45)ncnc32)[C@H](O)[C@@H]1O` (stereo not given in full) had an ED50 of 7.3 mg/kg.

The record behind these values is ChEMBL document CHEMBL1127433, “N6-substituted adenosine receptor agonists. Synthesis and pharmacological activity as potent antinociceptive agents” (J Med Chem, 1994).
